Screening results: PubChem BioAssay, several laboratories
MT1-MMP act inh = MT1-MMP (human) activation inhibition | P50281 | HT1080 RFP-PRO-GFP cells, GFP/RFP ratio fluorescence, overnight; percent of plate control window, DMSO zero | GFP/RFP ratio change, % at 20 µM | 0.061% of 360,000 active | AID 651647;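 active means GFP/RFP ratio change of at least 30% with cell ATP level not reduced by more than half and red fluorescence within 50% of control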
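Assay system: HT1080 RFP-PRO-GFP cells. Benchmarks: DMSO vehicle wells and RFP-L50D-GFP reporter cell wells. Times: overnight cell settling, then overnight compound exposure, 37 °C, 5% CO2. Compound: 20 µM single dose, 1% DMSO. Read-out basis: GFP/RFP fluorescence ratio.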
Bfl-1 A1 inh = inhibitors of the anti-apoptotic protein A1, read as caspase activation; MEF A1-2A-BIM cells, Caspase-Glo 3/7 luminescence, 3 h; percent of clofoctol response, vehicle zero; 0.066% of 330,000 active; caspase activation, % (no concentration beside the values);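 active means over half of replicate activation scores above 10%, or exactly half above 10 with the replicate mean above 10; inconclusive means replicate mean below 10 yet half the replicates above 10; inactive means over half of replicates below 10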
TbMetRS inhib = Trypanosoma brucei MetRS inhibition. purified T. brucei MetRS, ATP depletion, Kinase-Glo luminescence. inhibition, % at 11.9 µM. 0.4% of 360,000 active. AID 624268;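 active means inhibition above a per-plate cutoff of the control wells' mean inhibition plus 3 SD, cut at about 5.5% in these data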
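System: purified T. brucei MetRS enzyme / Detection: Kinase-Glo luciferase luminescence reporting remaining unconsumed ATP / Medium: HEPES buffer with MgCl2, KCl, DTT, spermine, BSA, pyrophosphatase / Replication: singlicate, one well per compound / Evaluation: percent inhibition relative to median high and low control wells / Schedule: 2 h aminoacylation at 25 °C after 15 min preincubation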
SKN-1 block = inhibitors of C. elegans SKN-1. C. elegans VP596 Pgst-4::GFP/RFP ratio, acrylamide-induced, 24 h. 0.49% of 360,000 active. inhibition, % at 21.8 µM. AID 624304;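 active means interference check ratio from 0.5 to 1.5 plus GFP to RFP signal ratio inhibition reaching or exceeding a fixed threshold, cut at about 30% in these data, passing the limit was not always enough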
GC-B act = GC-B (human) receptor activation; P20594; HEK293-GC-B cells, CNP EC30, cGMP TR-FRET; 0% at EC30 CNP, 100% saturating CNP; activation, % at 10 µM; 0.11% of 370,000 active; AID 1920062;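 active means activation at 10 µM reaching about 35% in either raw or pattern-adjusted values, limit read from the data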
GC-A act = GC-A (human) enzyme activation. HEK293 GC-A cells, cGMP TR-FRET, EC30 ANP; 0% at EC30 ANP, 100% saturating ANP. activation, % at 10 µM. 0.14% of 370,000 active. AID 1671463; in the data active means activation above about 40%
Hits are given with their value; – = inactive; ? = inconclusive; · = no result given. The list is not random: actives were taken first. Their share in the collection is about 1.1%.

SMILES | MT1-MMP act inh | Bfl-1 A1 inh | TbMetRS inhib | SKN-1 block | GC-B act | GC-A act
Cc1cccc2c(=O)n3c(cc12)-c1[nH]c2ccccc2c1CC3 | – | · | – | – | 35 | –
O=C(Nc1ccccc1Cl)c1cnccn1 | – | – | – | – | – | –
C(=C\c1nc(-c2ccncc2)no1)/c1ccccc1 | – | – | – | 79 | – | –
COc1ccc(S(=O)(=O)Nc2cc(OC)c(NC(=O)c3ccco3)cc2OC)cc1 | – | – | – | – | – | –
COc1ccc(C(=O)/C=C(\Nc2ccc(Br)c(C)c2)c2ccc(OC)cc2OC)c(OC)c1 | · | · | · | · | – | –
CN1/C(=C\C(=S)NC(=O)c2cccc(Br)c2)C(C)(C)c2ccccc21 | – | – | – | – | – | –
O=C(Nc1nc(-c2cccs2)cs1)c1ccc(Cl)cc1 | – | – | – | – | – | –
O=C(Cn1[nH]c(=O)c2ccccc2c1=O)OCC(=O)N1CCc2ccccc2C1 | – | 8.3 | – | – | – | –
COc1ccc2[nH]cc(C(=O)C(=O)N3CCCCC3)c2c1 | – | – | – | – | – | –
CCOc1cccc(C(=O)Nc2cccc(-c3nnc(-c4ccc(C)cc4)o3)c2)c1 | – | 20 | – | – | – | –
Fc1ccc(OCc2nc3ccccc3s2)cc1 | – | – | – | 38 | – | –
Nn1c(SCC(=O)Nc2ccccc2-c2ccccc2)nnc1-c1n[nH]c2c1CCC2 | · | · | · | · | – | –
O=C(NC1CCCCN(Cc2ccc(OC(F)(F)F)cc2)C1=O)c1cccc(C(F)(F)F)c1 (stereo not drawn) | · | · | · | · | – | –
COC(=O)Cn1nc(-c2ccccc2)c2cccc(C(F)(F)F)c21 | · | · | · | · | – | –
CCOC(=O)N1CCN(C(=O)Nc2ccc(Cl)cc2)CC1 | – | – | – | 35 | – | –
C[C@H]1C2CC(OC(=O)NCCCc3ccccc3)C(C2)[C@H]2CCCCN21 (stereo partly drawn) | · | · | · | · | – | –
O=C(Nc1nccs1)c1ccc(-c2ccc([N+](=O)[O-])cc2)o1 | – | – | – | – | – | –
Cc1ccc(/C(N)=N/OC(=O)c2ccco2)cc1 | – | – | – | 85 | – | –
Nc1[nH]c(C(=O)c2ccccc2)c(-c2cccc3ccccc23)c1C(=O)c1c(-c2ccccc2)[nH]c2ccccc12 | · | · | · | · | – | –
C#Cc1cccc(Nc2nc(NCc3ccccc3OC)nc3ccsc23)c1 | – | · | – | – | – | –
CN1/C(=C\C(=O)Nc2cccc(Cl)c2)C(C)(C)c2ccccc21 | – | – | – | 50 | – | –
CCc1cc2c(NCC(=O)O)ncnc2s1 | – | – | – | – | – | –
C[C@@H]1CN([C@@H](C)COC(=O)C(C)(C)C)C(=O)c2cc(NC(=O)Nc3ccccc3)ccc2O[C@@H](C)CCCCO[C@H]1CN(C)S(=O)(=O)c1ccc(F)cc1 | · | · | · | · | – | –
C[C@H](CO)N1C[C@H](C)[C@@H](CN(C)C(=O)Nc2ccc(C(F)(F)F)cc2)Oc2ccc(NS(=O)(=O)c3ccccc3)cc2C1=O | – | – | – | – | 82 | –
FCCCOc1ccc(-c2ccnc(-c3ccccc3)n2)cc1 | – | – | – | 57 | – | –
SMILES | MT1-MMP act inh | Bfl-1 A1 inh | TbMetRS inhib | SKN-1 block | GC-B act | GC-A act
COc1ccc(Oc2c(-c3ccc(O)cc3O)n[nH]c2C)cc1 | – | – | – | – | – | 44
N/C(=N\OC(=O)COc1ccc2ccccc2c1)c1ccncc1 | – | – | – | 39 | · | ·
O=C(O)c1ccc(Nc2ccc([N+](=O)[O-])c3nonc23)cc1 | – | – | – | 44 | – | –
O=C1NC(Cc2ccc(O)cc2)c2nc3ccc(Cl)cc3c(=O)n2-c2cc3ccccc3cc21 (stereo not drawn) | – | · | – | – | 57 | –
Cc1nc2ccc(C(=O)N3CCN(C(=O)C(Cl)Cl)CC3)cc2n1C1CCCC1 | · | · | · | · | – | –
CCCCn1nnnc1NCc1ccc(C)cc1 | – | – | – | – | – | –
C=CCCC(=O)N[C@H]1CC[C@@]23CCCN2C(=O)CCC[C@H]3[C@H]1CCC | · | · | · | · | – | –
CC(=O)OC12CCCN(C1)/C(=C/c1cccc(N(C)C)c1)C2 (stereo not drawn) | · | · | · | · | – | –
O=C(Nc1ccc(Cl)cc1Cl)O[C@@H]1CC[C@@]23CCCN2C(=O)CCC[C@H]3C1 | · | · | · | · | – | –
COCCNC(=O)/C(C#N)=C/c1ccc(O)cc1 | – | – | – | – | – | –
c1ccc(CCNc2nnnn2-c2ccccc2)cc1 | – | – | – | 37 | – | –
CCCCOc1ccc(C(=O)OC2CC(C)N(C)CC2C)cc1 (stereo not drawn) | – | – | – | 42 | – | –
COc1cccc(-c2csc(NC3OC(=O)c4c3ccc(OC)c4OC)n2)c1 (stereo not drawn) | – | – | – | – | – | –
c1ccc(Cn2nnc3c(NCCN4CCOCC4)ncnc32)cc1 | – | – | – | 43.8 | – | –
CCCn1c(SCC(=O)Nc2ccc3c(c2)OCO3)n[nH]c1=O | – | – | – | – | – | –
O=c1/c(=C\c2ccc(F)cc2)sc2n1CCCN=2 | – | – | – | 39 | – | –
O=C(CCl)Nc1ccccc1Sc1ccc(Cl)cc1 | – | – | – | – | – | 45
Clc1ccc(-c2nc3ncccn3c2Nc2ccc3c(c2)OCCO3)cc1 | – | – | – | – | 42 | 45
CC1=C(C(=O)N2CCOCC2)C(c2ccc(Cl)cc2)NC(=S)N1 (stereo not drawn) | – | – | – | – | 61 | 54
CCN(CC)Cc1ccc(NC(=O)c2sc3cc(Cl)ccc3c2Cl)cc1 | – | – | – | 51 | – | –
CC(C)c1cc(C(=O)N(C2CCCCC2)C2CCCCC2)no1 | · | · | · | · | – | –
CC1(C)Cc2c(c(N3CCOCC3)nc3sc4c(NCCN5CCOCC5)nnnc4c23)CS1 | – | – | – | – | 42 | 44
CCNC(=S)NNC(=O)c1cc(-c2cccc(OCC)c2)nc2ccccc12 | – | – | – | – | – | –
COc1ccc(CCNC(=O)CCOc2cc(C)ccc2C)cc1OC | – | – | – | – | – | –
Cc1cccc2sc(NC(=O)CN(C)S(=O)(=O)c3cccs3)nc12 | – | – | – | – | – | 42.3
Nc1ccc(C(=O)n2c3ccccc3c3ccccc32)cc1 | – | – | – | – | – | 50
COc1ccc(CCNC(=O)c2cc3ccccn3n2)cc1 | · | · | · | · | – | –
Fc1ccccc1-c1nc(-c2ccc(Cl)cc2)no1 | – | – | – | 36.0 | – | –
